The results in this text go back to ChEMBL document CHEMBL1275479, “Pharmacokinetics of miltefosine in Old World cutaneous leishmaniasis patients” (Antimicrob Agents Chemother, 2008).

A short description of data set [1]: Terminal half life in patient with cutaneous leishmaniasis at 2.5 mg/kg, po once a day measured after 6 to 8 days by LC-MS/MS assay. The note with it: human, in vivo. Format: ADME, organism-based. On the set-up: dose 2.5 mg/kg, route oral.
Data set [2] relates to Homo sapiens. Kind of data set: Hepatotoxicity in patient with cutaneous leishmaniasis assessed as mild elevation of alanine aminotransferase at […], po three times a day for 28 days. The data set is classed as toxicity, organism-based. On the set-up: route oral. The note with it: in vivo, 672 h.
In data set [3] the test system is Homo sapiens. Kind of data set: Toxicity in patient with cutaneous leishmaniasis assessed as mild to moderate fatigue at […], po three times a day for 28 days. The following applies: in vivo, 672 h. Also noted: route oral. Format: organism-based.
Data set [4] concerns Homo sapiens. The data set can be described thus: Hepatotoxicity in patient with cutaneous leishmaniasis assessed as mild elevation of aspartate aminotransferase at […], po three times a day for 28 days. The data set is classed as toxicity, organism-based. On the set-up: route oral. The note with it: in vivo, 672 h.
Data set [5] has as its system Homo sapiens. Kind of data set: Plasma concentration in patient with cutaneous leishmaniasis at […], po three times a day measured after 22 to 28 days by LC-MS/MS assay. The data set is classed as ADME, organism-based. Also noted: route oral. The following applies: in vivo. The procedure, abridged: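 31 cutaneous leishmaniasis patients given miltefosine 150 mg/day for 28 days. Venous EDTA blood was spun at about 23,100 × g, 4°C, 15 min, and plasma stored at ≤−20°C. Analysis was solid-phase extraction of 250 μl plasma, then isocratic C18 LC-MS/MS; range 4–2,000 ng/ml, higher samples diluted in blank plasma. Sampling windows: days 178–202, days 22–28.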

The test system of data set [6] is Homo sapiens. The data set can be described thus: Renal toxicity in patient with cutaneous leishmaniasis assessed as mild elevation of creatinine at […], po three times a day for 28 days. Format: organism-based. The note with it: in vivo, 672 h. On the set-up: route oral.
Data set [7] in a line: Cmax in serum of patient with cutaneous leishmaniasis at 2.5 mg/kg, po once a day for 23 days by LC-MS/MS assay. Format: ADME, organism-based. On the set-up: dose 2.5 mg/kg, route oral. The note with it: human.
Data set [8] is filed under the species Homo sapiens. Kind of data set: Plasma concentration in patient with cutaneous leishmaniasis measured after 178 to 202 days by LC-MS/MS assay. The following applies: in vivo.
A short description of data set [9]: Terminal half life in patient with leishmaniasis at […], po three times a day for 28 days by LC-MS/MS assay. Format: ADME, organism-based. On the set-up: route oral. The note with it: human, in vivo. Put shortly: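 Population pharmacokinetic fit in NONMEM of 382 plasma concentrations (LC-MS/MS, LLOQ 4 ng/ml) from 31 patients on 150 mg/day for 28 days, sampled up to day 202. Nested models were compared by objective function with the log likelihood ratio test and checked with observed-versus-predicted and conditional weighted residual plots; a two-compartment model was used for the terminal half-life.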

For data set [10], the system named is Homo sapiens. The data set can be described thus: Toxicity in patient with cutaneous leishmaniasis assessed as mild to moderate gastrointestinal side-effect at […], po three times a day for 28 days. The following applies: in vivo, 672 h. Also noted: route oral. The data set is classed as organism-based.

In the case of `CCCCCCCCCCCCCCCCOP(=O)([O-])OCC[N+](C)(C)C` [MILTEFOSINE], the half-life was 6.25 days in data set [1] and 30.9 days in data set [9]. The Activity entry is “Toxic” in [2]; “Toxic” in data set [3]; “Toxic” in data set [4]; 30800 ng/mL in data set [5]; “Toxic” in [6]; 17.5 ng/mL in data set [8]. In addition, the Activity entry in data set [10] is “Toxic”. Moreover, the Cmax in data set [7] was determined as 70 µg/mL.

As usually defined, the half-life is the time in which the quantity being followed falls by half. A high value points to slow decline. A word on the Cmax: it is the highest concentration seen after dosing.
